# Compounds with a hit are over-represented: about 5.2% of the library has one in this group of screens.
# core dimer inh – blocks dimerization of HCV core protein; TR-FRET GST/Flag-core106 dimerization, 1536-well; 0.33% of 300,000 active; inhibition, % at 5 µM;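 active means inhibition above the mean of all tested compounds plus 3 SD, set per screening campaign, cut at about 45% in these data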
#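 Assay system: tagged HCV core106 pair (GST and Flag); medium: KF-containing HEPES buffer, pH 7.45, DTT, CHAPS, BSA; also added: Eu donor and XL665 acceptor anti-tag antibodies; dosing: 5 µM single dose; timing: compound-protein-antibody incubation 4 h at 22.5 °C; signal: TR-FRET 671 and 617 nm emission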
# EBNA-1 inhibitor – blocks EBNA-1 binding to DNA | EBNA-1 DNA binding, fluorescence polarization | inhibition, % at 14.8 µM | 0.34% of 300,000 active; in the data active means inhibition above about 28%
# M18AAP inhibitor – blocks P. falciparum M18 aspartyl aminopeptidase; recombinant PfM18AAP, H-Glu-NHMec fluorogenic cleavage; inhibition, % at 7.35 µM; 1.2% of 290,000 active;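 active means inhibition above the campaign mean inhibition over all tested compounds plus 3 SD, cut at about 28% in these data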;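 further: 0% = plate median of test compound wells and 100% = 2 mM ZnCl2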
# ZTA DNA inh – blocks Epstein-Barr virus ZTA, an EBNA-1 counter-screen | 0.15% of 320,000 active | P03206 | inhibition, % at 11 µM | ZTA-DNA binding, fluorescence polarization; in the data active means inhibition above about 33%
# ALR H2O2 inh – blocks human ALR sulfhydryl oxidase activity | 3.8% of 290,000 active | purified ALR, DTT oxidation, H2O2 HRP-luminol luminescence | inhibition, % (concentration not given with the values) | AID 485317;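 active means mean replicate inhibition above about 79%, with every replicate also reaching it, limit read from the data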
# Target sequence (P55789 whole entry, looked up): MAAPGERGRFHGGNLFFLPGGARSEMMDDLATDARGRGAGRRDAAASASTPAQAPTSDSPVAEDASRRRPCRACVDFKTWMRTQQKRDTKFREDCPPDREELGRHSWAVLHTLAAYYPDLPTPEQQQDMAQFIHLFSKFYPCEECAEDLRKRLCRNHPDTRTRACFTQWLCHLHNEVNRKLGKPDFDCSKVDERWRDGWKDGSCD
# HCV NS3 hel inh – inhibitors of Hepatitis C virus NS3 helicase; inhibition, % at 10.9 µM; AID 1800; NS3 helicase DNA unwinding, Cy5 molecular beacon fluorescence; 0.56% of 290,000 active;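 active means inhibition above the mean of all tested compounds plus 3 SD, set per campaign, cut at about 35% in these data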;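 further: 0% = DMSO wells and 100% = thioflavine S control wells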
#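 Material: hepatitis C virus NS3 helicase domain fragment enzyme; measured by: Cy5 fluorescence, 0 and 60 min reads; control set: DMSO and thioflavine S; incubation: 60 min unwinding reaction at 25 °C after ATP addition; read-out basis: % inhibition from 60/0 min fluorescence ratio, DMSO 0%, thioflavine S 100%; repeats: singlicate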
# An asterisk follows results filed as active; . = no result shown.
SMILES,core dimer inh,EBNA-1 inhibitor,M18AAP inhibitor,ZTA DNA inh,ALR H2O2 inh,HCV NS3 hel inh
CCN(c1ccccc1)S(=O)(=O)c1nnc(NC(=O)c2ccccc2OC)s1,5,4,4,12,.,-18
O=c1c(O[C@@H]2O[C@H](CO)[C@H](O)[C@H](O)[C@H]2O)c(-c2ccc(O)c(O)c2)oc2cc(O)cc(O)c12,.,.,68*,.,.,10
Cc1nnc(SCC(=O)Nc2sc3c(c2C#N)CCCC3)[nH]c1=O,22,-14,22,-10,98*,25
O=C(CN1CCOc2ccccc21)NCc1ccc(Cl)cc1,-4,-6,12,-7,99*,2
O=C1C(Nc2ccccc2)=C2CCCC=C2N1c1ccccc1,10,-9,6,-24,102*,-7
Cc1ccc(S(=O)(=O)Oc2ccc(C3C4=C(CCCC4=O)N(CCC(=O)O)C4=C3C(=O)CCC4)cc2Cl)cc1,11,12,4,13,8,13
COc1ccccc1C(=O)N1c2ccccc2Sc2ccccc21,3,-4,-4,-1,-10,-9
Cc1cccc(N2CCN(C(=O)c3cn(C)c(=O)c4c3c3ccccc3n4C)CC2)c1C,11,-5,-12,7,88*,0
CCSc1nnc(-c2cc(Br)ccc2N=Cc2c(C)[nH]n(-c3ccccc3)c2=O)c(=O)[nH]1,8,-9,-7,-8,11,11
CCOC(=O)C1CCN(c2c(NCCCN(CC)c3ccccc3)c(=O)c2=O)CC1,-2,-13,0,-14,90*,-3
O=c1cc(-c2cc3ccccc3o2)c2cc(O)ccc2o1,-1,4,12,10,1,12
Cc1ccc(C(=O)Nc2nc(=O)n(C)s2)cc1,1,-4,-1,-6,12,8
CN(C)CCn1c2c(c(SCC(=O)Nc3nccs3)nc1=O)CCCC2,-2,2,.,-6,96*,.
Cc1cc(OCC(=O)Nc2ccc3oc(=O)ccc3c2)ccc1Cl,-33,-6,3,-4,2,4
CC(=O)c1sc(NC(=O)c2ccc(Cl)cc2)nc1C,17,-3,-5,7,18,0
Cc1ccn2cc(-c3cccc([N+](=O)[O-])c3)nc2c1,-1,3,-3,3,91*,15
COC(=O)c1ccc(CSc2nc3ccccc3s2)o1,4,-14,3,-11,2,-12
S=c1[nH]ncn1/N=C/c1cccs1,0,-3,22,-1,97*,1
COc1cc2oc(-c3ccc(O)cc3)cc(=O)c2c(OC)c1O,.,.,33*,.,.,1
CCOC(=O)C1=C(c2ccccc2)N2CCN=C2S1,.,.,32*,.,.,-10
Nc1nnc(CC(=O)N/N=C/c2ccc(-c3ccc(F)cc3)o2)s1,-7,6,12,-10,1,9
Cc1nn(Cc2cccc(C(N)=O)c2)c(C)c1Br,-7,-2,-5,4,-6,2
COc1ccccc1-n1c(SCC(=O)Nc2ccc(C)cc2)nc(O)cc1=O,10,3,0,16,98*,-10
Cn1cnc([N+](=O)[O-])c1Sc1ccc(C(C)(C)C)cc1,1,4,-9,-14,-2,-4
Cc1nc(SCc2ccc(Cl)cc2)ncc1C(=O)O,2,9,0,0,1,7
SMILES,core dimer inh,EBNA-1 inhibitor,M18AAP inhibitor,ZTA DNA inh,ALR H2O2 inh,HCV NS3 hel inh
COc1ccc(NC(=O)CCSCCC(=O)Nc2ccc(OC)cc2OC)c(OC)c1,10,0,-1,-1,97*,5
COc1ccc(OC)c(C2C(C(=O)c3cccs3)=C(O)C(=O)N2c2cc(C)on2)c1 (stereo not drawn),2,-11,-3,9,.,0
O=C1CSC(=S)N1c1cccc(Br)c1,0,4,30*,0,-23,12
Clc1ccc2[nH]c3c(NCCCN4CCOCC4)ncnc3c2c1,5,-10,9,1,-9,-15
CCCCOc1ccc(/C=N/NC(=O)c2nnn(-c3nonc3N)c2C)cc1,-2,1,0,-1,.,4
Cc1ccc(NC(=O)CSc2nnc(-c3cccs3)n2Cc2ccco2)cc1,1,10,-2,-3,-1,-13

# Source: PubChem (several laboratories)
